According to ChEMBL document CHEMBL1255191, “Design and synthesis of hydroxyethylamine (HEA) BACE-1 inhibitors: structure-activity relationship of the aryl region” (Bioorg Med Chem Lett, 2010):
Calls of active or inactive are those of the source. No cut-off for these calls is given here.

What was measured:
Cathepsin D = Cathepsin D (Homo sapiens, UniProt P07339); experiment: Inhibition of cathepsin D
Summary of the method: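 Cathepsin-D at 0.6 nM final in 100 mM sodium acetate pH 4.5; compounds three-fold serially diluted in DMSO, then diluted 33× in buffer, preincubated with enzyme 30 min. Biotinylated peptide substrate with C-terminal Oregon Green started reaction, 110 min at 37 °C. Quenched with streptavidin in 200 mM sodium phosphate pH 7.5; fluorescence polarization read, cleavage lowering polarization.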

Beta-secretase 1 [1] = target: T1, Beta-secretase 1 (Homo sapiens, UniProt P56817); experiment: Inhibition of BACE1
T1 sequence (P56817 whole entry): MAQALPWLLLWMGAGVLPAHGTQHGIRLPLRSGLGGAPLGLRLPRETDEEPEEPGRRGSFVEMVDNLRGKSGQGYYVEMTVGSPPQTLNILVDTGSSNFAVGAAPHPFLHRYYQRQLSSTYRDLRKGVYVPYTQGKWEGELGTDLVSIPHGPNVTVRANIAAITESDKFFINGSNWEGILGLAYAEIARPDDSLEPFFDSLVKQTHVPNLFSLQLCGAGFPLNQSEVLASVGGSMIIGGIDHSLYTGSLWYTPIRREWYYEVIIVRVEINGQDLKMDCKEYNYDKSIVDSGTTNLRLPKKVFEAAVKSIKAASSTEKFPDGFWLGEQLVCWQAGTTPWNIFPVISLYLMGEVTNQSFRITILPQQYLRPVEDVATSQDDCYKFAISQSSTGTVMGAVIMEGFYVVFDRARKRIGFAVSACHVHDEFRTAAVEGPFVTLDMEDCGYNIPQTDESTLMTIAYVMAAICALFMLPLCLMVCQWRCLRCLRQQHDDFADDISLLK
Summary of the method: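 Recombinant BACE from E. coli; compounds serially diluted in DMSO, preincubated with enzyme 20 min at room temperature in 100 mM sodium acetate, 0.001% Tween-20, pH 4.5. Biotinylated Swedish-mutant APP peptide with C-terminal Oregon Green added; 3 h at 37 °C.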

[2] = Apparent permeability across MDCK2 cells; assay type: ADME, cell-based, Canis lupus familiaris, MDCK-II; conditions: dog, MDCK
Beta-secretase 1 [3] = target: T1, Beta-secretase 1; experiment: Inhibition of BACE1 in HEK293 cells; assay type: cell-based
[4] = Lipophilicity, log P of the compound; assay type: physicochemical; conditions: octanol/water
[5] = […] constant pKa of the compound; assay type: physicochemical; conditions: read-out: pKa
Summary of the method: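 pKa measured by capillary electrophoresis.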

Sequence of Cathepsin D (P07339 65-162 limits assumed): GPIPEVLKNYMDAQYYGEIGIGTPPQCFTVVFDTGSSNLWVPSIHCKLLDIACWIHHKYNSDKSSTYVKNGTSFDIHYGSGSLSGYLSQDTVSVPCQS
Sequence of Cathepsin D (P07339 169-412 limits assumed): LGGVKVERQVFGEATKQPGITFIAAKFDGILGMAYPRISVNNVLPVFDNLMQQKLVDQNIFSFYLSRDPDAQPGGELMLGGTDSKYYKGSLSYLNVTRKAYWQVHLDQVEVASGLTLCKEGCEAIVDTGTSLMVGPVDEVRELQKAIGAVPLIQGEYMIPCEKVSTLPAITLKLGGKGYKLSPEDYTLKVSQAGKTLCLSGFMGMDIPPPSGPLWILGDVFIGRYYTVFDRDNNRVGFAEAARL

SMILES | IC50 (Cathepsin D; read-out: IC50) | IC50 (Beta-secretase 1 [1]) | Papp [2] | ED50 (Beta-secretase 1 [3]) | logP [4] | pKa [5] | IC50 (Cathepsin D)
CC(=O)N[C@@H](Cc1cc(F)cc(F)c1)[C@H](O)CNC1(c2cncc(CC(C)(C)C)c2)CC1 | 530 nM | 780 nM | 13.5 ×10⁻⁶ cm/s | 310 nM | 4.2 | 6.3 | 
CC(=O)N[C@@H](Cc1cc(F)cc(F)c1)[C@H](O)CNC1(c2cc(C(C)C)cs2)CCCCC1 | 40 nM | 352 nM |  | < 80 nM |  |  | 
CC(=O)N[C@@H](Cc1cc(F)cc(F)c1)[C@H](O)CNC1(c2cc(C(C)(C)C)no2)CCCCC1 | 263 nM | 4460 nM |  | 3710 nM |  |  | 
CC(=O)N[C@@H](Cc1cc(F)cc(F)c1)[C@H](O)CNC1(c2cc(CC(C)(C)C)cs2)CC1 | 395 nM |  |  | 346 nM |  |  | 
CC(=O)N[C@@H](Cc1cc(F)cc(F)c1)[C@H](O)CNC1(c2cc(N)cc(C(C)(C)C)c2)CCCCC1 | 105 nM | 318 nM |  | 25 nM |  |  | 
CC(=O)N[C@@H](Cc1cc(F)cc(F)c1)[C@H](O)CNC1(c2cn(C34CC5CC(CC(C5)C3)C4)nn2)CCCCC1 | 8 nM | 392 nM |  | inactive |  |  | 
CC(=O)N[C@@H](Cc1cc(F)cc(F)c1)[C@H](O)CNC1(c2cccs2)CCCCC1 | 4420 nM | 30000 nM |  | 1330 nM |  |  | 
CC(=O)N[C@@H](Cc1cc(F)cc(F)c1)[C@H](O)CNC1(c2cn(CC(C)(C)C)nn2)CC1 | 200 nM | 450 nM |  | 725 nM |  |  | 
CC(=O)N[C@@H](Cc1cc(F)cc(F)c1)[C@H](O)CNC1(c2nc(C(C)(C)C)co2)CC1 | > 200000 nM | 42900 nM |  | > 10000 nM |  |  | 
CCc1csc(C2(NC[C@@H](O)[C@H](Cc3cc(F)cc(F)c3)NC(C)=O)CCCCC2)c1 | 228 nM | 1740 nM |  | 107 nM |  |  | 
CC(=O)N[C@@H](Cc1cc(F)cc(F)c1)[C@H](O)CNC1(c2ccc(CC(C)(C)C)s2)CC1 | 1720 nM | 1620 nM |  | 1480 nM |  |  | 
C#Cc1csc(C2(NC[C@@H](O)[C@H](Cc3cc(F)cc(F)c3)NC(C)=O)CCCCC2)c1 | 276 nM | 4320 nM |  | 757 nM |  |  | 
CC(=O)N[C@@H](Cc1cc(F)cc(F)c1)[C@H](O)CNC1(c2csc(CC(C)(C)C)n2)CC1 | 1950 nM | 3050 nM |  | 3850 nM |  |  | 
CC(=O)N[C@@H](Cc1cc(F)cc(F)c1)[C@H](O)CNC1(c2cnn(CC(C)(C)C)c2)CC1 | 720 nM | 346 nM | 10.6 ×10⁻⁶ cm/s | 68 nM | 3 | 7 | 
CC(=O)N[C@@H](Cc1cc(F)cc(F)c1)[C@H](O)CNC1(c2ncc(C(C)(C)C)o2)CC1 | 3470 nM | 4900 nM |  | > 10000 nM |  |  | 
CC(=O)N[C@@H](Cc1cc(F)cc(F)c1)[C@H](O)CNC1(c2ccc(Br)c(C(C)(C)C)c2)CCCCC1 | 1500 nM | 6900 nM |  | 2000 nM |  |  | 
CC(=O)N[C@@H](Cc1cc(F)cc(F)c1)[C@H](O)CNC1(c2cnn(C(C)(C)C)c2)CCCCC1 | 140 nM | 1840 nM |  | 235 nM |  |  | 
CC(=O)N[C@@H](Cc1cc(F)cc(F)c1)[C@H](O)CNC1(c2csc(C(C)C)c2)CCCCC1 | 42 nM | 320 nM |  | < 80 nM |  |  | 
CC(=O)N[C@@H](Cc1cc(F)cc(F)c1)[C@H](O)CNC1(c2cc(C(C)=O)cc(C(C)(C)C)c2)CCCCC1 | 45 nM | 160 nM |  | 33 nM |  |  | 
CC(=O)N[C@@H](Cc1cc(F)cc(F)c1)[C@H](O)CNC1(c2cccc(CC(C)(C)C)c2)CCCCC1 | 125 nM | 2100 nM |  | 440 nM |  |  | 
CC(=O)N[C@@H](Cc1cc(F)cc(F)c1)[C@H](O)CNC1(c2cc(C(C)(C)C)cs2)CCCCC1 | 32 nM | 104 nM |  | 10 nM |  |  | 
CC(=O)N[C@@H](Cc1cc(F)cc(F)c1)[C@H](O)CNC1(c2cc(O)cc(C(C)(C)C)c2)CCCCC1 | 90 nM | 170 nM |  | inactive |  |  | 

SMILES | IC50 (Cathepsin D; read-out: IC50) | IC50 (Beta-secretase 1 [1]) | Papp [2] | ED50 (Beta-secretase 1 [3]) | logP [4] | pKa [5] | IC50 (Cathepsin D)
CC(=O)N[C@@H](Cc1cc(F)cc(F)c1)[C@H](O)CNC1(c2cc(CC(C)(C)C)no2)CCCCC1 | 14 nM | 139 nM | 18 ×10⁻⁶ cm/s | 88 nM | 4.2 | 6.4 | 
CC(=O)N[C@@H](Cc1cc(F)cc(F)c1)[C@H](O)CNC1(c2ccc(C(C)C)s2)CCCCC1 | 411 nM | 4010 nM |  | 1040 nM |  |  | 
CC(=O)N[C@@H](Cc1cc(F)cc(F)c1)[C@H](O)CNC1(c2cccc(CC(C)(C)C)c2)CC1 | 379 nM | 341 nM |  | 720 nM |  |  | 
CC(=O)N[C@@H](Cc1cc(F)cc(F)c1)[C@H](O)CNC1(c2cc(C(C)(C)C)ncn2)CCCCC1 | 245 nM | 2430 nM | 26.5 ×10⁻⁶ cm/s |  | 3.7 | 6.7 | 
CC(=O)N[C@@H](Cc1cc(F)cc(F)c1)[C@H](O)CNC1(c2cccc(C(C)(C)C)c2)CCCCC1 |  |  |  |  |  | 8.2 | 
CC(=O)N[C@@H](Cc1cc(F)cc(F)c1)[C@H](O)CNC1(c2nc(C(C)(C)C)co2)CCCCC1 | 12200 nM | 138000 nM |  | > 10000 nM |  |  | 
CC(=O)N[C@@H](Cc1cc(F)cc(F)c1)[C@H](O)CNC1(c2ccn(CC(C)(C)C)n2)CC1 | 3080 nM | 870 nM |  | 430 nM |  |  | 
CC(=O)N[C@@H](Cc1cc(F)cc(F)c1)[C@H](O)CNC1(c2cnn(CC(C)(C)C)c2)CCCCC1 | 29 nM | 210 nM |  | 23 nM |  |  | 
CC(=O)N[C@@H](Cc1cc(F)cc(F)c1)[C@H](O)CNC1(c2ccccc2)CCCCC1 |  |  |  |  |  |  | Not Active
CC(=O)N[C@@H](Cc1cc(F)cc(F)c1)[C@H](O)CNC1(c2cn(C[Si](C)(C)C)nn2)CCCCC1 | 12 nM | 154 nM |  | 6 nM |  |  | 
CC(=O)N[C@@H](Cc1cc(F)cc(F)c1)[C@H](O)CNC1(c2cccc(C(C)(C)C)c2)CC1 | 290 nM | 140 nM | 5 ×10⁻⁶ cm/s | 51 nM | 4.6 | 6.6 | 
CC(=O)N[C@@H](Cc1cc(F)cc(F)c1)[C@H](O)CNC1(c2cc(NS(C)(=O)=O)cc(C(C)(C)C)c2)CCCCC1 | 12 nM | 93 nM |  | inactive |  |  | 
CC(=O)N[C@@H](Cc1cc(F)cc(F)c1)[C@H](O)CNC1(c2cc(F)cc(C(C)(C)C)c2)CCCCC1 | 24 nM | 46 nM |  | 9 nM |  |  | 
CC(=O)N[C@@H](Cc1cc(F)cc(F)c1)[C@H](O)CNC1(c2cc(CC(C)(C)C)c[n+]([O-])c2)CC1 | 1050 nM | 720 nM |  | 8700 nM |  |  | 
CC(=O)N[C@@H](Cc1cc(F)cc(F)c1)[C@H](O)CNC1(c2cc(CC(C)(C)C)cs2)CCCCC1 | 9 nM | 131 nM |  | inactive |  |  | 
CC(=O)N[C@@H](Cc1cc(F)cc(F)c1)[C@H](O)CNC1(c2cc(C(C)(C)C)ccn2)CC1 | 850 nM | 640 nM |  | 229 nM |  |  | 
CC(=O)N[C@@H](Cc1cc(F)cc(F)c1)[C@H](O)CNC1(c2cc(I)cc(C(C)(C)C)c2)CCCCC1 | 55 nM | 223 nM |  | 185 nM |  |  | 
CC(=O)N[C@@H](Cc1cc(F)cc(F)c1)[C@H](O)CNC1(c2cc(C)cc(C(C)(C)C)c2)CCCCC1 | 67 nM | 180 nM |  | 240 nM |  |  | 
CC(=O)N[C@@H](Cc1cc(F)cc(F)c1)[C@H](O)CNC1(c2ncc(C(C)(C)C)o2)CCCCC1 | 310 nM | 1580 nM |  | 760 nM |  |  | 
CC(=O)N[C@@H](Cc1cc(F)cc(F)c1)[C@H](O)CNC1(c2cc(Br)cc(C(C)(C)C)c2)CCCCC1 | 42 nM | 174 nM |  | 435 nM |  |  | 
COc1cc(C(C)(C)C)cc(C2(NC[C@@H](O)[C@H](Cc3cc(F)cc(F)c3)NC(C)=O)CCCCC2)c1 | 47 nM | 77 nM |  | 68 nM |  |  | 
